Experimental findings from PMC5180416 (Journal of the American Chemical Society, 2012) are described below.

Read-outs that look alike come from different tables or passages of the source. Peptide text beside a SMILES is read from it. Bounds are passed on as bounds.

Experiment [1] deals with MLL1 core complex (MLL1/WDR5/RbBP5/ASH2L) (Homo sapiens, UniProt P61964). The experiment can be described thus: In vitro H3K4 histone methyltransferase. Type of experiment: biochemical. Particulars: for inhibition of MLL1 HMT activity, result in words: up to 400 μM.
The target of the next experiment is WDR5 (Homo sapiens, UniProt P61964). Description: Fluorescence-polarization. In kind it is binding. Particulars: for decrease in binding affinity to WDR5 (times) compared to ARA (Ac-ARA-NH2) / improvement in binding affinity to WDR5 (times more potent) compared to ARA (Ac-ARA-NH2): relative to ARA peptide; for weakening of binding to WDR5 (times) compared to Val and Abu at Ala1: relative to Val and Abu.

Experiment [2] concerns K562 cells. Description: Annexin V-propidium iodide apoptosis assay. In kind it is cell-based. Particulars: K562, up to 50 μM, 96 h.
A further experiment concerns Meis-1. Description: qRT-PCR analysis of Meis-1 expression in MLL1-AF9 transduced bone marrow cells. The conditions noted are these: 50 μM, 96 h, MLL1-AF9 transduced murine cells. Type of experiment: cell-based. The gist of the method: (§1)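 Murine bone marrow cells transduced with MLL1-AF9 were exposed for 96 h to test compound (25 or 50 μM), a control compound (50 μM) or mock, all at 0.2% final DMSO. Total RNA was extracted (Trizol plus column kit) and cDNA made by random priming. SYBR real-time PCR used gene-specific primers for HoxA9, Meis1 and GAPDH. Expression is relative to mock after normalizing to GAPDH or total input RNA; unpaired t test versus mock.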

In experiment [3] the test system is MV4;11 cells. Description: Cell growth, CellTiter-Glo Luminescent Cell Viability Assay. In kind it is cell-based. Particulars: 7 days. The gist of the method:
(§2)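 Cells grown in RPMI 1640 with 10% FBS and penicillin-streptomycin at 37 °C, 5% CO2. Seeded at 5 × 10^5 cells per well and exposed to test compound or 0.2% DMSO vehicle for 7 days. Medium was changed and compound resupplied every 2 days. CellTiter-Glo reagent added, 2 min shaking to lyse, 10 min at room temperature, then luminescence read.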

In the next experiment the test system is KOPN8 cells. The experiment is described as above. In kind it is cell-based. Particulars: 7 days. The gist of the method:
as §2

The test system of experiment [4] is K562 cells. The description is as above. Type of experiment: cell-based. The conditions noted are these: 7 days. Summed up:
as §2

For a further experiment, the system named is HoxA9. The experiment can be described thus: qRT-PCR analysis of HoxA9 expression in MLL1-AF9 transduced bone marrow cells. In kind it is cell-based. The conditions noted are these: 96 h, MLL1-AF9 transduced murine cells. Summed up: as §1
In a further experiment the test system is GAPDH. Description: qRT-PCR analysis of GAPDH. Type of experiment: cell-based. The conditions noted are these: 96 h, MLL1-AF9 transduced murine cells. The gist of the method:
as §1
A general note: Real-time PCR tracks product formation cycle by cycle.

In experiment [5] the test system is MV4;11 cells. The experiment can be described thus: Annexin V-propidium iodide apoptosis assay. Type of experiment: cell-based. The conditions noted are these: MV4;11, 50 μM, 96 h.

A word on the IC50: it is the midpoint of a concentration-inhibition curve. For `CC(=O)N[C@@H](C)C(=O)N[C@@H](CCCNC(=N)N)C(=O)N[C@@H](C)C(N)=O` [ARA, Ac-ARA-NH2] (Ac-Ala-Arg-Ala-NH2), the IC50 in [1] turned out to be 141 ± 52 µM.

With `CC(=O)NCC(=O)N[C@@H](CCCNC(=N)N)C(=O)N[C@@H](C)C(N)=O` [Compound 1a] (Ac-Gly-Arg-Ala-NH2), the “inhibition of MLL1 HMT activity, result in words” value (“inhibition of MLL1 HMT activity” below) in experiment [1] is given as “fail to inhibit the MLL1 HMT activity”. At WDR5, the “decrease in binding affinity to WDR5 (times) compared to ARA (Ac-ARA-NH2)” value (“decrease in binding affinity … (Ac-ARA-NH2)” for short) was more than 100.

In the case of `CC[C@H](NC(C)=O)C(=O)N[C@@H](CCCNC(=N)N)C(=O)N[C@@H](C)C(N)=O` [Compound 1b], the “improvement in binding affinity to WDR5 (times more potent) compared to ARA (Ac-ARA-NH2)” value (from here on “improvement … compared to ARA (Ac-ARA-NH2)”) at WDR5 worked out at 2.

For `CC(=O)N[C@H](C(=O)N[C@@H](CCCNC(=N)N)C(=O)N[C@@H](C)C(N)=O)C(C)C` [Compound 1c] (Ac-Val-Arg-Ala-NH2), on WDR5, the “improvement … compared to ARA (Ac-ARA-NH2)” value is on record as 2.

With `CC(=O)N[C@@H](CS)C(=O)N[C@@H](CCCNC(=N)N)C(=O)N[C@@H](C)C(N)=O` [Compound 1d] (Ac-Cys-Arg-Ala-NH2), on WDR5, the “decrease in binding affinity … (Ac-ARA-NH2)” value stood at 3.

For the molecule `CC(=O)N[C@@H](Cc1c[nH]cn1)C(=O)N[C@@H](CCCNC(=N)N)C(=O)N[C@@H](C)C(N)=O` [Compound 1g] (Ac-His-Arg-Ala-NH2), at WDR5, the “decrease in binding affinity … (Ac-ARA-NH2)” value is recorded as 3–6.

Regarding `CC(=O)N[C@@H](Cc1ccccc1)C(=O)N[C@@H](CCCNC(=N)N)C(=O)N[C@@H](C)C(N)=O` [Compound 1h] (Ac-Phe-Arg-Ala-NH2), the “inhibition of MLL1 HMT activity” value in experiment [1] is on record as “fail to inhibit the MLL1 HMT activity”. Also, the “decrease in binding affinity … (Ac-ARA-NH2)” value on WDR5 was 3–6.

Turning to `CC(=O)N[C@@H](CO)C(=O)N[C@@H](CCCNC(=N)N)C(=O)N[C@@H](C)C(N)=O` [Compound 1i] (Ac-Ser-Arg-Ala-NH2), at WDR5, the “decrease in binding affinity … (Ac-ARA-NH2)” value turned out to be 5; the “weakening of binding to WDR5 (times) compared to Val and Abu at Ala1” value is on record as “approximately 10”.

`CC(=O)N[C@H](C(=O)N[C@@H](CCCNC(=N)N)C(=O)N[C@@H](C)C(N)=O)[C@@H](C)O` [Compound 1j] (Ac-Thr-Arg-Ala-NH2): at WDR5, the “decrease in binding affinity … (Ac-ARA-NH2)” value was determined as 5; the “weakening of binding to WDR5 (times) compared to Val and Abu at Ala1” value is on record as “approximately 10”.

One may read the Ki as a dissociation constant, usually derived from enzyme kinetics or from competition with a known ligand. At WDR5, `CCCC[C@H](NC(=O)[C@H](C)NC(C)=O)C(=O)N[C@@H](C)C(N)=O` [Compound 2a] displayed an IC50 of more than 300 µM and a Ki of more than 65 µM. On WDR5 (FP-based competitive binding), the “binding to WDR5, result in words” value is “complete loss of binding”.

As for `CC(=O)N[C@@H](C)C(=O)N[C@@H](CCCN)C(=O)N[C@@H](C)C(N)=O` [Compound 2b], on WDR5, the IC50 was more than 300 µM and the inhibition constant (Ki) was more than 65 µM. Moreover, at WDR5 (FP-based competitive binding), the “binding to WDR5, result in words” value was “complete loss of binding”.

On to `CC(=O)N[C@@H](C)C(=O)N[C@@H](CCCCN)C(=O)N[C@@H](C)C(N)=O` [Compound 2c] (Ac-Ala-Lys-Ala-NH2), for which, on WDR5, the IC50 is more than 300 µM and the Ki was more than 65 µM. Further, on WDR5 (FP-based competitive binding), the “binding to WDR5, result in words” value was “inactive”.

`CC(=O)N[C@@H](C)C(=O)N[C@@H](CCCNC(N)=O)C(=O)N[C@@H](C)C(N)=O` [Compound 2d]: the “inhibition of MLL1 HMT activity” value in experiment [1] is on record as “fail to inhibit the MLL1 HMT activity”. Besides, at WDR5 (FP-based competitive binding), the “binding to WDR5, result in words” value was “fails to bind to WDR5”.

Consider `CC(=O)N[C@@H](C)C(=O)N[C@@H](CCCNC(=N)N)C(=O)NCC(N)=O` [Compound 3a] (Ac-Ala-Arg-Gly-NH2), for which the “decrease in binding affinity … (Ac-ARA-NH2)” value on WDR5 was more than 10.

Consider `CC[C@H](NC(=O)[C@H](CCCNC(=N)N)NC(=O)[C@H](C)NC(C)=O)C(N)=O` [Compound 3b], for which the “improvement … compared to ARA (Ac-ARA-NH2)” value at WDR5 came out at 20.

Consider `CC(=O)N[C@@H](C)C(=O)N[C@@H](CCCNC(=N)N)C(=O)N[C@H](C(N)=O)C(C)C` [Compound 3c] (Ac-Ala-Arg-Val-NH2), for which the “improvement … compared to ARA (Ac-ARA-NH2)” value on WDR5 was 5.

`CC(=O)N[C@@H](C)C(=O)N[C@@H](CCCNC(=N)N)C(=O)N[C@@H](CO)C(N)=O` [Compound 3h] (Ac-Ala-Arg-Ser-NH2): the “decrease in binding affinity … (Ac-ARA-NH2)” value at WDR5 is listed as 3.

Consider `CC(=O)N[C@@H](C)C(=O)N[C@@H](CCCNC(=N)N)C(=O)N[C@H](C(N)=O)[C@@H](C)O` [Compound 3i] (Ac-Ala-Arg-Thr-NH2), for which, at WDR5 (relative to 3b), the “reduction of binding affinity to WDR5 (fold) compared to 3b” value is reported as 3. The “improvement … compared to ARA (Ac-ARA-NH2)” value at WDR5 worked out at 5.

For `CC(=O)N[C@@H](C)C(=O)N[C@@H](CCCNC(=N)N)C(=O)N[C@@H](CCC(=O)O)C(N)=O` [Compound 3j] (Ac-Ala-Arg-Glu-NH2), the “decrease in binding affinity … (Ac-ARA-NH2)” value on WDR5 was more than 100.

`CCC(CC)(NC(C)=O)C(=O)N[C@@H](CCCNC(=N)N)C(=O)N[C@H](C(N)=O)C(C)C` [Compound 4f]: the “times more potent than 3c in binding to WDR5” value on WDR5 (relative to 3c) was found to be 5.

`CC(=O)N[C@H](C(=O)N[C@@H](CCCNC(=N)N)C(=O)N[C@H](C(N)=O)C(C)C)C1CCCC1` [Compound 4i]: the “decrease in binding affinity to WDR5 (times less potent) compared to 3c” value at WDR5 (relative to 3c) was determined as 15.

As to `CC(=O)N[C@H](C(=O)N[C@@H](CCCNC(=N)N)C(=O)N[C@H](C(N)=O)C(C)C)c1ccccc1` [Compound 4j], the “decrease in binding affinity to WDR5 (times less potent) compared to 3c” value at WDR5 (relative to 3c) amounted to 50.

As to `CCC(CC)(NC(=O)C(C)C)C(=O)N[C@@H](CCCN=C(N)N)C(=O)NC1(C(=O)NC(c2ccc(F)cc2)c2ccc(F)cc2)CCCC1` [MM-102], the “cells undergoing cell death” value in the experiment on K562 cells [2] is less than 10%; with MV4;11 cells [5], more than 75%. Also, the “decrease in Meis-1 expression” value with Meis-1 is 40%. Moreover, the “improvement … compared to ARA (Ac-ARA-NH2)” value on WDR5 is on record as more than 200. Also, the “cell growth inhibition, in words” value is “completely inhibits cell growth” in the experiment on MV4;11 cells [3] (MV4;11, 75 μM) and “completely inhibits cell growth” with KOPN8 cells (KOPN8, 75 μM). Moreover, the IC50 in the experiment on MV4;11 cells [3] (read-out: cell growth inhibition IC50, MV4;11 (MLL1-AF4)) came to 25 µM; in the experiment on KOPN8 cells (read-out: cell growth inhibition IC50, KOPN8 (MLL1-ENL)), 25 µM. Besides, the “effect on cell growth, in words” value with K562 cells [4] (K562 (BCR-ABL, no MLL1 fusion), up to 50 μM) is given as “no effect”; in the experiment on K562 cells [4] (K562, 75 μM), “minimal effect”. The “reduction in HoxA9 gene expression compared with Mock” value is listed as “Approximately 50%” with HoxA9 (25 μM) and approximately 70% with HoxA9 (50 μM). Also, the “effect on expression of GAPDH, in words” value in the experiment with GAPDH is listed as “did not affect the expression of GAPDH”.

With `CCC(CC)(NC(=O)C(C)C)C(=O)N[C@@H](CCCNC(=N)N)C(=O)NC1(C(=O)NC(c2ccc(Cl)cc2)c2ccc(Cl)cc2)CCCC1` [MM-103], the Ki on WDR5 (read-out: Ki ± SD, binding affinity to WDR5, FP-based competitive binding) is less than 0.001 µM.
